Data on 1 molecule can be found in ChEMBL document CHEMBL5653614, “Rescue of fragile X syndrome phenotypes in Fmr1 KO mice by the small-molecule PAK inhibitor FRAX486” (Proc Natl Acad Sci U S A, 2013).

The subject of data set [1] is Mus musculus. Description: Protective activity in Fmr1 knockout FVB.129P2-Fmr1tm1Cgr/J mouse assessed as decrease in apical dendritic spine density in layer II/III pyramidal neurons segment 2 at 20 mg/kg, sc and measured after 8 hrs by Golgi-Cox technique analysis. It is filed as functional, organism-based. The essentials: (§1)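 Adult male WT and Fmr1 KO FVB mice given 20 mg/kg s.c. or vehicle; brains collected 8 h later and Golgi stained. Apical dendrites of layer II/III pyramidal neurons in temporal cortex, originating 50–100 µm from the soma, were divided into ten 10-µm segments and spines counted. 40–60 neurons from 4–6 mice per group; one-way ANOVA.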

The subject of data set [2] is Mus musculus. The data set is described as follows: Protective activity in FVB.129P2-Pde6b+ Tyr c-ch/AntJ wild type mouse assessed as decrease in time spent in moving at 20 mg/kg, sc for 5 days and measured for 30 mins by open field assay. Format: functional, organism-based. The settings on record: time 5.0 day. The essentials:
(§2)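 Adult male WT and Fmr1 KO mice dosed s.c. at 20 mg/kg or vehicle for 5 d; tested 4–5.5 h after dosing. Single mouse in a novel open field for 30 min, tracked by infrared sensors in 1-min bins; bar-graph values averaged over minutes 18–30. Mice beyond 2 SD in total distance, or immobile for 5 consecutive minutes, were excluded.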

Data set [3] concerns Mus musculus. Description: Anti-seizure activity against 124dB loud auditory stimulus induced Fmr1 knockout FVB.129P2-Fmr1tm1Cgr/J mouse model of audiogenic seizure assessed as decrease in sound-induced wild running at 10 mg/kg,sc for 5 days followed by audiogenic seizure induction after 8 hrs post-treatment by audiogenic seizure assay (Rvb=100%). The settings on record: time 5 day. It is filed as functional. Details: scale not given: the % may be the effect or the level left. The essentials:
(§3)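 Adult male Fmr1 KO mice given 10 or 20 mg/kg s.c. daily for 5 d in 20% hydroxypropyl-β-cyclodextrin vehicle. AGS assay run 8 h after the final injection: 2 min acclimation in an acrylic chamber, then a 124 dB auditory stimulus. Incidence of wild running and seizure recorded; χ2 comparison with vehicle.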

Data set [4] relates to Mus musculus. Description: Protective activity in Fmr1 knockout FVB.129P2-Fmr1tm1Cgr/J mouse assessed as decrease in apical dendritic spine density in layer II/III pyramidal neurons segment 6 at 20 mg/kg, sc and measured after 8 hrs by Golgi-Cox technique analysis. It is filed as functional, organism-based. The essentials:
as §1

In data set [5] the test system is Mus musculus. Description: Protective activity in Fmr1 knockout FVB.129P2-Fmr1tm1Cgr/J mouse assessed as decrease in apical dendritic spine density in layer II/III pyramidal neurons segment 7 at 20 mg/kg, sc and measured after 8 hrs by Golgi-Cox technique analysis. It is filed as functional, organism-based. The essentials:
as §1

Data set [6] has as its system Mus musculus. The data set is described as follows: Protective activity in Fmr1 knockout FVB.129P2-Fmr1tm1Cgr/J mouse model of Fragile X syndrome assessed as decrease in time spent in moving at 20 mg/kg, sc for 5 days and measured for 30 mins by open field assay. It is filed as functional, organism-based. The settings on record: time 5.0 day. The essentials:
as §2

Data set [7] has as its system Mus musculus. Description: Anti-seizure activity against 124dB loud auditory stimulus induced Fmr1 knockout FVB.129P2-Fmr1tm1Cgr/J mouse model of audiogenic seizure assessed as decrease in sound-induced seizure at 10 mg/kg,sc for 5 days followed by audiogenic seizure induction after 8 hrs post-treatment by audiogenic seizure assay (Rvb=96%). Format: functional. Also noted: scale not given: the % may be the effect or the level left. Particulars: time 5 day. The essentials:
as §3

For data set [8], the system named is Mus musculus. Description: Protective activity in Fmr1 knockout FVB.129P2-Fmr1tm1Cgr/J mouse assessed as decrease in apical dendritic spine density in layer II/III pyramidal neurons segment 10 at 20 mg/kg, sc and measured after 8 hrs by Golgi-Cox technique analysis. Format: functional, organism-based. The essentials:
as §1

In data set [9] the test system is Mus musculus. The data set is described as follows: Protective activity in FVB.129P2-Pde6b+ Tyr c-ch/AntJ wild type mouse assessed as decrease in counterclockwise revolutions at 20 mg/kg, sc for 5 days by open field assay. Particulars: time 5.0 day. Format: functional, organism-based. The essentials:
as §2

Data set [10] is described as follows: Drug concentration in FVB.129P2 mouse brain at 20 mg/kg,sc and measured after 1 hrs by LC-MS/MS analysis. It is filed as ADME, organism-based. Particulars: read-out: Ct. The essentials: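 WT FVB.129P2 mice got one s.c. injection of 20 mg/kg (2 mg/mL in 20% hydroxypropyl-β-cyclodextrin). Blood and forebrain were collected at time points from 15 min to 24 h. Forebrain was weighed, snap-frozen and homogenized in 2 volumes of cold PBS. Drug quantified by LC-MS/MS. n = 2–3, mean ± SEM.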

Data set [11] concerns Mus musculus. The data set is described as follows: Anti-seizure activity against 124dB loud auditory stimulus induced Fmr1 knockout FVB.129P2-Fmr1tm1Cgr/J mouse model of audiogenic seizure assessed as decrease in sound-induced wild running at 30 mg/kg,sc for 8 hrs followed by audiogenic seizure induction by audiogenic seizure assay (Rvb=100%). Format: functional. Details: scale not given: the % may be the effect or the level left. The essentials: (§4)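 Adult male mice (10–17 wk). Single s.c. dose (0, 10, 20 or 30 mg/kg) in 20% (wt/vol) hydroxypropyl-β-cyclodextrin vehicle; AGS induced 8 h later. Mouse acclimated 2 min in a clear acrylic two-chamber box, then exposed to a 124 dB sound. Scored as percentage of animals showing each sequential phase (wild running, seizure, death by respiratory arrest); χ2 test against vehicle.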

For data set [12], the system named is Mus musculus. The data set is described as follows: Anti-seizure activity against 124dB loud auditory stimulus induced Fmr1 knockout FVB.129P2-Fmr1tm1Cgr/J mouse model of audiogenic seizure assessed as decrease in sound-induced wild running at 20 mg/kg,sc for 8 hrs followed by audiogenic seizure induction by audiogenic seizure assay (Rvb=100%). Format: functional. Also noted: scale not given: the % may be the effect or the level left. The essentials:
as §4

In data set [13] the test system is Mus musculus. Description: Anti-seizure activity against 124dB loud auditory stimulus induced Fmr1 knockout FVB.129P2-Fmr1tm1Cgr/J mouse model of audiogenic seizure assessed as decrease in sound-induced seizure at 10 mg/kg,sc for 8 hrs followed by audiogenic seizure induction by audiogenic seizure assay (Rvb=100%). It is filed as functional. Also noted: scale not given: the % may be the effect or the level left. The essentials: as §4

Data set [14] relates to Mus musculus. Description: Protective activity in Fmr1 knockout FVB.129P2-Fmr1tm1Cgr/J mouse assessed as decrease in apical dendritic spine density in layer II/III pyramidal neurons segment 1 at 20 mg/kg, sc and measured after 8 hrs by Golgi-Cox technique analysis. Format: functional, organism-based. The essentials: as §1
In data set [15] the test system is Mus musculus. Description: Anti-seizure activity against 124dB loud auditory stimulus induced Fmr1 knockout FVB.129P2-Fmr1tm1Cgr/J mouse model of audiogenic seizure assessed as decrease in sound-induced seizure at 20 mg/kg,sc for 5 days followed by audiogenic seizure induction after 8 hrs post-treatment by audiogenic seizure assay (Rvb=96%). It is filed as functional. Details: scale not given: the % may be the effect or the level left. The settings on record: time 5 day. The essentials: as §3

The subject of data set [16] is Mus musculus. Description: Protective activity in Fmr1 knockout FVB.129P2-Fmr1tm1Cgr/J mouse model of Fragile X syndrome assessed as balance on accelerating rotarod at 20 mg/kg, sc and measured for 4 to 5.25 hrs by rotarod test. Format: functional, organism-based. Particulars: time 4-5.25 hrs. The essentials: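 Adult male WT and Fmr1 KO mice tested 4–5.5 h after s.c. 20 mg/kg or vehicle. Latency to fall or jump off the rotating cylinder recorded (max 3 min). Three trials per mouse, 30–40 min apart; per-mouse average latency compared.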

Data set [17] concerns the target Serine/threonine-protein kinase PAK 4 (Homo sapiens, UniProt O96013). Description: Inhibition of PAK4 (unknown origin) by Z'-LYTE functional assay. The essentials:
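Full-length PAK isoforms phosphorylating an optimized peptide substrate in a Z-LYTE biochemical kinase assay, 10-point inhibitor titration. Duplicates (n = 2, mean ± SEM) plotted semilog; IC50 from a variable-slope sigmoidal dose–response fit.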

For data set [18], the system named is Mus musculus. Description: Anti-seizure activity against 124dB loud auditory stimulus induced Fmr1 FVB.129P2-Pde6b+ Tyr c-ch/AntJ wild type mouse model of audiogenic seizure assessed as decrease in sound-induced death due to respiratory arrest at 20 mg/kg,sc for 8 hrs followed by audiogenic seizure induction by audiogenic seizure assay. It is filed as functional, organism-based. The essentials: as §4

The structures appear in SMILES notation. Active and inactive are the calls of the source. The rule behind the calls is not given here.

Sequence of Serine/threonine-protein kinase PAK 4 (O96013 whole entry, canonical isoform): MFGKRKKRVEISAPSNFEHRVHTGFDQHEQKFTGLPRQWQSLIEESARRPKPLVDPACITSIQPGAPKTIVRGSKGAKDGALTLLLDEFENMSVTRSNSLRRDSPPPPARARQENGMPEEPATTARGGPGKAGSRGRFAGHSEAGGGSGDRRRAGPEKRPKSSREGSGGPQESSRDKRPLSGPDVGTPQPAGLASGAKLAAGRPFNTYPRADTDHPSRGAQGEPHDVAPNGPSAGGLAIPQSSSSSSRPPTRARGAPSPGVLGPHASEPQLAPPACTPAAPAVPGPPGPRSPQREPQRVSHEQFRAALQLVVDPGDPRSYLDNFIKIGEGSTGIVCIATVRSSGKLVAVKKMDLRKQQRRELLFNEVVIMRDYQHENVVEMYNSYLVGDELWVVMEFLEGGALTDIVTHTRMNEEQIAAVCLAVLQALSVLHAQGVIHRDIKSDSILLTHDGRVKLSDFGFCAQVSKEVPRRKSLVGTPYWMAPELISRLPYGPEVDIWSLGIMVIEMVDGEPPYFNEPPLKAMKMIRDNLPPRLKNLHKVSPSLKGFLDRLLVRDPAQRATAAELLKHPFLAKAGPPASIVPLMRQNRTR

By IC50 is commonly meant the concentration needed to halve the response being measured. As to `CCn1c(=O)c(-c2ccc(Cl)cc2Cl)cc2cnc(Nc3ccc(N4CCNCC4)c(F)c3)nc21`, the result with Mus musculus [1], with Mus musculus [4], with Mus musculus [5], in the data set on Mus musculus [8], in the data set on Mus musculus [14] and with Mus musculus [16] was inactive. In addition, in the data set with Mus musculus [18], the outcome was inactive. Also, the outcome in the data set on Mus musculus [2], with Mus musculus [6] and in the data set on Mus musculus [9] was Active. Besides, the Activity with Mus musculus [3] amounted to 75%; with Mus musculus [7], 50%; with Mus musculus [11], 0%; in the data set on Mus musculus [12], 25%; in the data set on Mus musculus [13] it was 80%; in the data set with Mus musculus [15], 42%. Moreover, in data set [10], the concentration at 1 h worked out at 155 ng/g. The same molecule had an IC50 in data set [17] of 779 nM.
